Test results from ChEMBL document CHEMBL1255501, “Heteroresistance of Cryptococcus gattii to fluconazole” (2010).
Calls of active or inactive are those of the source.

What was measured:
Type in all cases: functional, organism-based
Details in all cases: Cryptococcus bacillisporus
[1] = tested on: Cryptococcus gattii species complex; assay: Antimicrobial activity against fluconazole-resistant Cryptococcus gattii serotype B isolate NIH184 at 64 ug/ml
In short: (§1)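 Strains were grown overnight in YPD broth at 30°C, washed, serially diluted in sterile saline and spotted at 3 μl onto YPD agar alone or YPD agar containing a xenobiotic: rhizoxin 0.5 μg/ml, gliotoxin 3.2 μg/ml or trichostatin A 64 μg/ml. Growth was compared by spot test.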

[2] = tested on: Cryptococcus gattii species complex; assay: Antimicrobial activity against fluconazole-resistant Cryptococcus gattii serotype B isolate NIH771 at 64 ug/ml
[3] = tested on: Cryptococcus gattii species complex; assay: Antimicrobial activity against fluconazole-resistant Cryptococcus gattii serotype C isolate H0058-1-818 at 64 ug/ml
[4] = tested on: Cryptococcus gattii species complex; assay: Antimicrobial activity against fluconazole-resistant Cryptococcus gattii serotype B isolate NIH409 at 64 ug/ml; in short: as §1
[5] = tested on: Cryptococcus gattii species complex; assay: Antimicrobial activity against fluconazole-resistant Cryptococcus gattii serotype B isolate B5788 at 64 ug/ml; in short: as §1
[6] = tested on: Cryptococcus gattii species complex; assay: Antimicrobial activity against fluconazole-resistant Cryptococcus gattii serotype B isolate B4506 at 64 ug/ml; in short: as §1
[7] = tested on: Cryptococcus gattii species complex; assay: Antimicrobial activity against fluconazole-resistant Cryptococcus gattii serotype C isolate NIH34 at 64 ug/ml
[8] = tested on: Cryptococcus gattii species complex; assay: Antimicrobial activity against fluconazole-resistant Cryptococcus gattii serotype B isolate B3939 at 64 ug/ml; in short: as §1
[9] = tested on: Cryptococcus gattii species complex; assay: Antimicrobial activity against fluconazole-resistant Cryptococcus gattii serotype B isolate NIH189 at 64 ug/ml; in short: as §1
[10] = tested on: Cryptococcus gattii species complex; assay: Antimicrobial activity against fluconazole-resistant Cryptococcus gattii serotype B isolate NIH754 at 64 ug/ml; in short: as §1
[11] = tested on: Cryptococcus gattii species complex; assay: Antimicrobial activity against fluconazole-resistant Cryptococcus gattii serotype B isolate NIH200 at 64 ug/ml; in short: as §1
[12] = tested on: Cryptococcus gattii species complex; assay: Antimicrobial activity against fluconazole-resistant Cryptococcus gattii serotype B isolate B5763 at 64 ug/ml; in short: as §1
[13] = tested on: Cryptococcus gattii species complex; assay: Antimicrobial activity against fluconazole-resistant Cryptococcus gattii serotype B isolate NIH198 at 64 ug/ml; in short: as §1
[14] = tested on: Cryptococcus gattii species complex; assay: Antimicrobial activity against fluconazole-resistant Cryptococcus gattii serotype B isolate NIH535 at 64 ug/ml; in short: as §1
[15] = tested on: Cryptococcus gattii species complex; assay: Antimicrobial activity against fluconazole-resistant Cryptococcus gattii serotype C isolate NIH257 at 64 ug/ml
[16] = tested on: Cryptococcus gattii species complex; assay: Antimicrobial activity against fluconazole-resistant Cryptococcus gattii serotype B isolate NIH412 at 64 ug/ml; in short: as §1
[17] = tested on: Cryptococcus gattii species complex; assay: Antimicrobial activity against fluconazole-resistant Cryptococcus gattii serotype B isolate RB3 at 64 ug/ml
[18] = tested on: Cryptococcus gattii species complex; assay: Antimicrobial activity against fluconazole-resistant Cryptococcus gattii serotype C isolate H00581-1941 at 64 ug/ml
[19] = tested on: Cryptococcus deuterogattii; assay: Antimicrobial activity against fluconazole-resistant Cryptococcus gattii serotype B isolate NIH444 at 64 ug/ml; in short: as §1
[20] = tested on: Cryptococcus gattii species complex; assay: Antimicrobial activity against fluconazole-resistant Cryptococcus gattii serotype B isolate NIH200 at 0.5 ug/ml; in short: as §1
[21] = tested on: Cryptococcus gattii species complex; assay: Antimicrobial activity against fluconazole-resistant Cryptococcus gattii serotype B isolate NIH412 at 0.5 ug/ml; in short: as §1
[22] = tested on: Cryptococcus gattii species complex; assay: Antimicrobial activity against fluconazole-resistant Cryptococcus gattii serotype B isolate RB3 at 0.5 ug/ml
[23] = tested on: Cryptococcus gattii species complex; assay: Antimicrobial activity against fluconazole-resistant Cryptococcus gattii serotype B isolate B3939 at 0.5 ug/ml; in short: as §1
[24] = tested on: Cryptococcus gattii species complex; assay: Antimicrobial activity against fluconazole-resistant Cryptococcus gattii serotype C isolate H0058-1-818 at 0.5 ug/ml
[25] = tested on: Cryptococcus gattii species complex; assay: Antimicrobial activity against fluconazole-resistant Cryptococcus gattii serotype C isolate H00581-1941 at 0.5 ug/ml
[26] = tested on: Cryptococcus gattii species complex; assay: Antimicrobial activity against fluconazole-resistant Cryptococcus gattii serotype C isolate NIH34 at 0.5 ug/ml
[27] = tested on: Cryptococcus gattii species complex; assay: Antimicrobial activity against fluconazole-resistant Cryptococcus gattii serotype B isolate NIH198 at 0.5 ug/ml; in short: as §1
[28] = tested on: Cryptococcus deuterogattii; assay: Antimicrobial activity against fluconazole-resistant Cryptococcus gattii serotype B isolate NIH444 at 0.5 ug/ml; in short: as §1
[29] = tested on: Cryptococcus gattii species complex; assay: Antimicrobial activity against fluconazole-resistant Cryptococcus gattii serotype B isolate B5763 at 0.5 ug/ml; in short: as §1
[30] = tested on: Cryptococcus gattii species complex; assay: Antimicrobial activity against fluconazole-resistant Cryptococcus gattii serotype B isolate B4506 at 0.5 ug/ml; in short: as §1
[31] = tested on: Cryptococcus gattii species complex; assay: Antimicrobial activity against fluconazole-resistant Cryptococcus gattii serotype B isolate NIH754 at 0.5 ug/ml; in short: as §1
[32] = tested on: Cryptococcus gattii species complex; assay: Antimicrobial activity against fluconazole-resistant Cryptococcus gattii serotype B isolate NIH409 at 0.5 ug/ml; in short: as §1
[33] = tested on: Cryptococcus gattii species complex; assay: Antimicrobial activity against fluconazole-resistant Cryptococcus gattii serotype C isolate NIH257 at 0.5 ug/ml
[34] = tested on: Cryptococcus gattii species complex; assay: Antimicrobial activity against fluconazole-resistant Cryptococcus gattii serotype B isolate NIH535 at 0.5 ug/ml; in short: as §1
[35] = tested on: Cryptococcus gattii species complex; assay: Antimicrobial activity against fluconazole-resistant Cryptococcus gattii serotype B isolate B5788 at 0.5 ug/ml; in short: as §1
[36] = tested on: Cryptococcus gattii species complex; assay: Antimicrobial activity against fluconazole-resistant Cryptococcus gattii serotype B isolate NIH189 at 0.5 ug/ml; in short: as §1
[37] = tested on: Cryptococcus gattii species complex; assay: Antimicrobial activity against fluconazole-resistant Cryptococcus gattii serotype B isolate NIH771 at 0.5 ug/ml; in short: as §1
[38] = tested on: Cryptococcus gattii species complex; assay: Antimicrobial activity against fluconazole-resistant Cryptococcus gattii serotype B isolate NIH184 at 0.5 ug/ml; in short: as §1
[39] = tested on: Cryptococcus gattii species complex; assay: Antimicrobial activity against fluconazole-resistant Cryptococcus gattii serotype B isolate B4506 at 3.2 ug/ml; in short: as §1
[40] = tested on: Cryptococcus gattii species complex; assay: Antimicrobial activity against fluconazole-resistant Cryptococcus gattii serotype B isolate RB3 at 3.2 ug/ml
[41] = tested on: Cryptococcus gattii species complex; assay: Antimicrobial activity against fluconazole-resistant Cryptococcus gattii serotype B isolate B5788 at 3.2 ug/ml; in short: as §1
[42] = tested on: Cryptococcus gattii species complex; assay: Antimicrobial activity against fluconazole-resistant Cryptococcus gattii serotype C isolate NIH257 at 3.2 ug/ml
[43] = tested on: Cryptococcus gattii species complex; assay: Antimicrobial activity against fluconazole-resistant Cryptococcus gattii serotype B isolate NIH200 at 3.2 ug/ml; in short: as §1
[44] = tested on: Cryptococcus gattii species complex; assay: Antimicrobial activity against fluconazole-resistant Cryptococcus gattii serotype C isolate H00581-1941 at 3.2 ug/ml
[45] = tested on: Cryptococcus deuterogattii; assay: Antimicrobial activity against fluconazole-resistant Cryptococcus gattii serotype B isolate NIH444 at 3.2 ug/ml; in short: as §1
[46] = tested on: Cryptococcus gattii species complex; assay: Antimicrobial activity against fluconazole-resistant Cryptococcus gattii serotype B isolate NIH184 at 3.2 ug/ml; in short: as §1
[47] = tested on: Cryptococcus gattii species complex; assay: Antimicrobial activity against fluconazole-resistant Cryptococcus gattii serotype C isolate NIH34 at 3.2 ug/ml
[48] = tested on: Cryptococcus gattii species complex; assay: Antimicrobial activity against fluconazole-resistant Cryptococcus gattii serotype B isolate NIH198 at 3.2 ug/ml; in short: as §1
[49] = tested on: Cryptococcus gattii species complex; assay: Antimicrobial activity against fluconazole-resistant Cryptococcus gattii serotype B isolate NIH409 at 3.2 ug/ml; in short: as §1
[50] = tested on: Cryptococcus gattii species complex; assay: Antimicrobial activity against fluconazole-resistant Cryptococcus gattii serotype B isolate NIH412 at 3.2 ug/ml; in short: as §1
[51] = tested on: Cryptococcus gattii species complex; assay: Antimicrobial activity against fluconazole-resistant Cryptococcus gattii serotype B isolate NIH754 at 3.2 ug/ml; in short: as §1
[52] = tested on: Cryptococcus gattii species complex; assay: Antimicrobial activity against fluconazole-resistant Cryptococcus gattii serotype B isolate B3939 at 3.2 ug/ml; in short: as §1
[53] = tested on: Cryptococcus gattii species complex; assay: Antimicrobial activity against fluconazole-resistant Cryptococcus gattii serotype C isolate H0058-1-818 at 3.2 ug/ml
[54] = tested on: Cryptococcus gattii species complex; assay: Antimicrobial activity against fluconazole-resistant Cryptococcus gattii serotype B isolate NIH535 at 3.2 ug/ml; in short: as §1
[55] = tested on: Cryptococcus gattii species complex; assay: Antimicrobial activity against fluconazole-resistant Cryptococcus gattii serotype B isolate NIH771 at 3.2 ug/ml
[56] = tested on: Cryptococcus gattii species complex; assay: Antimicrobial activity against fluconazole-resistant Cryptococcus gattii serotype B isolate B5763 at 3.2 ug/ml; in short: as §1
[57] = tested on: Cryptococcus gattii species complex; assay: Antimicrobial activity against fluconazole-resistant Cryptococcus gattii serotype B isolate NIH189 at 3.2 ug/ml; in short: as §1

Measured: Activity

CC(/C=C/C(=O)NO)=C\[C@@H](C)C(=O)c1ccc(N(C)C)cc1
inactive: [1] | [2] | [3] | [4] | [5] | [6] | [7] | [8] | [9] | [10] | [11] | [12] | [13] | [14] | [15] | [16] | [17] | [18] | [19]

CO[C@@H](/C(C)=C/C=C/C(C)=C/c1coc(C)n1)[C@@H](C)[C@@H]1C[C@H](O)[C@@]2(C)O[C@@H]2/C=C/[C@@H](C)[C@H]2C[C@H](CC(=O)O2)C[C@@H]2O[C@H]2C(=O)O1
inactive: [20] | [21] | [22] | [23] | [24] | [25] | [26] | [27] | [28] | [29] | [30] | [31] | [32] | [33] | [34] | [35] | [36] | [37] | [38]

CN1C(=O)[C@]23CC4=CC=C[C@H](O)[C@H]4N2C(=O)[C@@]1(CO)SS3
inactive: [39] | [40] | [41] | [42] | [43] | [44] | [45] | [46] | [47] | [48] | [49] | [50] | [51] | [52] | [53] | [54] | [55] | [56] | [57]
